Data from ChEMBL document CHEMBL1123730, “Synthesis and pharmacological evaluation of a new class of 2-(2-aminothiazol-4-yl)-2-hydrazonoacetamido cephalosporins” (J Med Chem, 1987).
Values after ≈ are worked out from the molar mass of the structure shown.

Tests used:
[1] = test system: Klebsiella pneumoniae; test: Minimum inhibitory concentration against Klebsiella pneumoniae 102; assay type: functional
[2] = test system: Proteus; test: Geometrical average of minimum inhibitory concentration was determined in isosensitest broth against Proteus; assay type: functional, Proteus sp.
[3] = test system: Neisseria perflava; test: Geometrical average of minimum bactericidal concentration was determined in isosensitest broth against Neisseria perfl (1); assay type: functional
[4] = Serum level was determined at 240 min after an intravenous administration of 50 mg/kg in rats; assay type: ADME, organism-based; parameters: dose 50 mg/kg, route intravenous; conditions: rat, read-out: Serum level
In short: (§1)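 Dose 50 mg/kg in sterile water, iv or im, to Wistar rats 200-250 g, five per time point; killed at set intervals, blood centrifuged for serum. Antibiotic measured by agar diffusion on Nutrient Agar with E. coli ATCC 10536 (37 °C, 18 h), standards diluted in serum; detection limit 1 μg/mL. Mean ± SEM of five rats.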

[5] = Serum level was determined at 5 min after intramuscular administration of 50 mg/kg in rats; assay type: ADME, organism-based; parameters: dose 50 mg/kg, route intramuscular; conditions: rat, im, read-out: Serum level; in short: as §1
[6] = Geometrical average of minimum inhibitory concentration was determined in isosensitest broth against gram-negative strains.; assay type: functional
[7] = test system: Escherichia coli; test: Geometrical average of minimum inhibitory concentration was determined in isosensitest broth against Escherichia coli; assay type: functional
[8] = Distribution (50 mg/kg) was determined in lung 120 min after intravenous administration; assay type: ADME, organism-based; conditions: in vivo, 2 h
In short: (§2)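 Wistar rats (200-250 g, groups of five) given 50 mg/kg in sterile water iv or im; killed at set times, lung, liver and kidney homogenized in 0.1 M pH 7.3 phosphate buffer (tissue:buffer 1:5). Drug assayed by agar diffusion on Nutrient Agar with E. coli ATCC 10536 (37 °C, 18 h); standards in phosphate buffer; detection limit 0.5 μg/mL; mean ± SEM.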

[9] = test system: Bacillus; test: Geometrical average of minimum bactericidal concentration was determined in isosensitest broth against Bacillus; assay type: functional
[10] = test system: Neisseria perflava; test: Geometrical average of minimum inhibitory concentration was determined in isosensitest broth against Neisseria perfl.; assay type: functional
[11] = Distribution (50 mg/kg) was determined in liver 5 min after intravenous administration; assay type: ADME, organism-based; conditions: read-out: Tissue distribution; in short: as §2
[12] = Distribution (50 mg/kg) was determined in kidney 15 min after intravenous administration; assay type: ADME, organism-based; conditions: read-out: Tissue distribution; in short: as §2
[13] = test system: Salmonella; test: Geometrical average of minimum inhibitory concentration was determined in isosensitest broth against Salmonella; assay type: functional
[14] = Distribution (50 mg/kg) was determined in lung 5 min after intramuscular administration; assay type: ADME, organism-based; conditions: im, read-out: Tissue distribution; in short: as §2
[15] = Distribution (50 mg/kg) was determined in liver 60 min after intramuscular administration; assay type: ADME, organism-based; conditions: im, read-out: Tissue distribution; in short: as §2
[16] = test system: Alcaligenes; test: Geometrical average of minimum inhibitory concentration was determined in isosensitest broth against Alcaligenes; assay type: functional
[17] = test system: Pseudomonas; test: Geometrical average of minimum inhibitory concentration was determined in isosensitest broth against Pseudomonas; assay type: functional
[18] = test system: Staphylococcus aureus; test: Geometrical average of minimum inhibitory concentration was determined in isosensitest broth against Staphylococcus (P); assay type: functional
[19] = Distribution (50 mg/kg) was determined in kidney 15 min after intramuscular administration; assay type: ADME, organism-based; conditions: im, read-out: Tissue distribution; in short: as §2
[20] = Distribution (50 mg/kg) was determined in liver 15 min after intravenous administration; assay type: ADME, organism-based; conditions: read-out: Tissue distribution; in short: as §2
[21] = Distribution (50 mg/kg) was determined in lung 5 min after intravenous administration; assay type: ADME, organism-based; conditions: read-out: Tissue distribution; in short: as §2
[22] = test system: Bacillus; test: Geometrical average of minimum inhibitory concentration was determined in isosensitest broth against Bacillus; assay type: functional
[23] = Geometrical average of minimum inhibitory concentration was determined in isosensitest broth against gram-positive strains.; assay type: functional
[24] = test system: Streptococcus; test: Geometrical average of minimum bactericidal concentration was determined in isosensitest broth against Streptococcus; assay type: functional
[25] = Distribution (50 mg/kg) was determined in kidney 30 min after intravenous administration; assay type: ADME, organism-based; conditions: read-out: Tissue distribution; in short: as §2
[26] = Distribution (50 mg/kg) was determined in lung 30 min after intravenous administration; assay type: ADME, organism-based; conditions: read-out: Tissue distribution; in short: as §2
[27] = Distribution (50 mg/kg) was determined in liver 60 min after intravenous administration; assay type: ADME, organism-based; conditions: read-out: Tissue distribution; in short: as §2
[28] = Distribution (50 mg/kg) was determined in liver 5 min after intramuscular administration; assay type: ADME, organism-based; conditions: in vivo, im; in short: as §2
[29] = Serum level was determined at 60 min after an intravenous administration of 50 mg/kg in rats; assay type: ADME, organism-based; parameters: dose 50 mg/kg, route intravenous; conditions: rat, read-out: Serum level; in short: as §1
[30] = test system: Enterobacter; test: Geometrical average of minimum inhibitory concentration was determined in isosensitest broth against Enterobacter; assay type: functional
[31] = test system: Salmonella typhimurium; test: Minimum inhibitory concentration against Salmonella Typhimurium T.O was determined; assay type: functional, Salmonella enterica subsp. enterica serovar Typhimurium; conditions: Salmonella enterica
[32] = test system: Proteus; test: Geometrical average of minimum bactericidal concentration was determined in isosensitest broth against Proteus; assay type: functional, Proteus sp.
[33] = Distribution (50 mg/kg) was determined in liver 30 min after intravenous administration; assay type: ADME, organism-based; conditions: read-out: Tissue distribution; in short: as §2
[34] = Distribution (50 mg/kg) was determined in kidney 5 min after intramuscular administration; assay type: ADME, organism-based; conditions: im, read-out: Tissue distribution; in short: as §2
[35] = test system: Pseudomonas; test: Geometrical average of minimum bactericidal concentration was determined in isosensitest broth against Pseudomonas; assay type: functional
[36] = Serum level was determined at 360 min after intramuscular administration of 50 mg/kg in rats; assay type: ADME, organism-based; parameters: dose 50 mg/kg, route intramuscular; conditions: rat, im, read-out: Serum level; in short: as §1
[37] = Serum level was determined at 120 min after an intravenous administration of 50 mg/kg in rats; assay type: ADME, organism-based; parameters: dose 50 mg/kg, route intravenous; conditions: rat, read-out: Serum level; in short: as §1
[38] = test system: Escherichia coli; test: In vivo protective dose was determined in infected swiss mice (120/strain) infected ip with Escherichia coli ISM with an inoculum size-0.5 mL of 10 E6 CFU/mL of suspension. Activity in range of 0.90-2.34; assay type: functional
[39] = Distribution (50 mg/kg) was determined in kidney 120 min after intramuscular administration; assay type: ADME, organism-based; conditions: im, read-out: Tissue distribution; in short: as §2
[40] = test system: Klebsiella; test: Geometrical average of minimum bactericidal concentration was determined in isosensitest broth against Klebsiella; assay type: functional
[41] = Distribution (50 mg/kg) was determined in kidney 5 min after intravenous administration; assay type: ADME, organism-based; conditions: read-out: Tissue distribution; in short: as §2
[42] = Serum level was determined at 15 min after intramuscular administration of 50 mg/kg in rats; assay type: ADME, organism-based; parameters: dose 50 mg/kg, route intramuscular; conditions: rat, im, read-out: Serum level; in short: as §1
[43] = test system: Salmonella; test: Geometrical average of minimum bactericidal concentration was determined in isosensitest broth against Salmonella; assay type: functional
[44] = test system: Sarcina; test: Geometrical average of minimum inhibitory concentration was determined in isosensitest broth against Sarcina; assay type: functional
[45] = Distribution (50 mg/kg) was determined in liver 15 min after intramuscular administration; assay type: ADME, organism-based; conditions: im, read-out: Tissue distribution; in short: as §2
[46] = Distribution (50 mg/kg) was determined in liver 30 min after intramuscular administration; assay type: ADME, organism-based; conditions: im, read-out: Tissue distribution; in short: as §2
[47] = Serum level was determined at 30 min after intramuscular administration of 50 mg/kg in rats; assay type: ADME, organism-based; parameters: dose 50 mg/kg, route intramuscular; conditions: rat, im, read-out: Serum level; in short: as §1
[48] = Distribution (50 mg/kg) was determined in lung 30 min after intramuscular administration; assay type: ADME, organism-based; conditions: im, read-out: Tissue distribution; in short: as §2
[49] = Distribution (50 mg/kg) was determined in kidney 30 min after intramuscular administration; assay type: ADME, organism-based; conditions: im, read-out: Tissue distribution; in short: as §2
[50] = Serum level was determined at 240 min after intramuscular administration of 50 mg/kg in rats; assay type: ADME, organism-based; parameters: dose 50 mg/kg, route intramuscular; conditions: rat, im, read-out: Serum level; in short: as §1
[51] = test system: Staphylococcus aureus; test: Geometrical average of minimum inhibitory concentration was determined in isosensitest broth against Staphylococcus; assay type: functional
[52] = test system: Staphylococcus; test: Geometrical average of minimum bactericidal concentration was determined in isosensitest broth against Staphylococcus (P); assay type: functional
[53] = Distribution (50 mg/kg) was determined in liver 120 min after intravenous administration; assay type: ADME, organism-based; conditions: read-out: Tissue distribution; in short: as §2
[54] = Distribution (50 mg/kg) was determined in lung 120 min after intramuscular administration; assay type: ADME, organism-based; conditions: im, read-out: Tissue distribution; in short: as §2

Cn1nnnc1SCC1=C(C(=O)O)N2C(=O)[C@@H](NC(=O)/C(=N/N)c3csc(N)n3)[C@H]2SC1
MIC [1]: 1.56 µg/mL (≈ 3.14 µM)
MIC [2]: 1.08 µg/mL (≈ 2.17 µM)
MBC [3]: < 0.09 µg/mL
concentration at 4 h [4]: 3650 ng/mL
concentration at 5 min [5]: 34600 ng/mL
MIC [6]: 1.74 µg/mL (≈ 3.5 µM)
MIC [7]: 0.6 µg/mL (≈ 1.21 µM)
Tissue distribution [8]: Undetectable
MBC [9]: 50 µg/mL (≈ 101 µM)
MIC [10]: < 0.09 µg/mL
concentration at 5 min [11]: 43200 ng/g
concentration at 0.25 h [12]: 50600 ng/g
MIC [13]: 0.86 µg/mL (≈ 1.73 µM)
concentration at 5 min [14]: ≤ 5000 ng/g
concentration at 1 h [15]: 15100 ng/g
MIC [16]: 8.83 µg/mL (≈ 17.8 µM)
MIC [17]: > 100 µg/mL
MIC [18]: 35.3 µg/mL (≈ 71.1 µM)
concentration at 0.25 h [19]: 25100 ng/g
concentration at 0.25 h [20]: 25800 ng/g
concentration at 5 min [21]: 26400 ng/g
MIC [22]: 42 µg/mL (≈ 84.6 µM)
MIC [23]: 4.95 µg/mL (≈ 9.97 µM)
MBC [24]: 70.7 µg/mL (≈ 142 µM)
concentration at 0.5 h [25]: 19600 ng/g
concentration at 0.5 h [26]: 8970 ng/g
concentration at 1 h [27]: 9220 ng/g
Tissue distribution [28]: Undetectable
concentration at 1 h [29]: 52500 ng/mL
MIC [30]: 1.96 µg/mL (≈ 3.95 µM)
MIC [31]: 1.1 µg/mL (≈ 2.22 µM)
MBC [32]: 2.45 µg/mL (≈ 4.93 µM)
concentration at 0.5 h [33]: 18800 ng/g
concentration at 5 min [34]: 6420 ng/g
MBC [35]: > 100 µg/mL
concentration at 6 h [36]: 3430 ng/mL
concentration at 2 h [37]: 20500 ng/mL
ED50 [38]: 1.45 mg/kg
concentration at 2 h [39]: 10200 ng/g
MBC [40]: 2.78 µg/mL (≈ 5.6 µM)
concentration at 5 min [41]: 107000 ng/g
concentration at 0.25 h [42]: 86200 ng/mL
MBC [43]: 1.79 µg/mL (≈ 3.6 µM)
MIC [44]: 1.56 µg/mL (≈ 3.14 µM)
concentration at 0.25 h [45]: 15400 ng/g
concentration at 0.5 h [46]: 22100 ng/g
concentration at 0.5 h [47]: 96200 ng/mL
concentration at 0.5 h [48]: 12200 ng/g
concentration at 0.5 h [49]: 36200 ng/g
concentration at 4 h [50]: 10200 ng/mL
MIC [51]: 6.69 µg/mL (≈ 13.5 µM)
MBC [52]: 50 µg/mL (≈ 101 µM)
concentration at 2 h [53]: ≤ 5000 ng/g
concentration at 2 h [54]: ≤ 5000 ng/g
